# In PubChem BioAssay:
# Active and inactive are the calls of the source.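 Rule for the calls, unless noted: active = compounds giving at least 50% inhibition in the cell-based MKP-3 phosphatase rescue imaging test; inactive = the rest.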
# Assays:
# [1] = inhibitors of TNFa-induced NFkB p65 translocation, primary screen, imaging, HUVEC, MLSMR starter and 10KST1 sets (AID 438;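 active = inhibition above 20% together with a positive visual image hit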;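 note: compound added about 3h40 before a 20 min TNFalpha stimulation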;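 for inhibition: signal is the nuclear over cytoplasmic p65 intensity ratio per well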); settings: HUVEC TNFa-induced p65 nuclear translocation; cell count: measured here: nuclei count (cytotoxicity indicator), at 2.08 µM; inhibition: at 2 µM, stronger effect = higher value, 0% TNFa-plus-vehicle, 100% no-TNFa wells
# [2] = inhibitors of E-selectin induction by TNFa, primary screen, imaging, HUVEC, immunofluorescence, MLSMR starter and 10KST1 sets (AID 487;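 active = visually confirmed hit in the image check and inhibition above 20%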;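 for inhibition: signal is fraction of cell area covered by stained E-selectin grains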;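 for nuclei count: 100% = median nuclei count of all wells on the same plate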); settings: HUVEC TNFalpha-induced E-selectin immunofluorescence imaging, at 2 µM; inhibition: stronger effect = higher value; nuclei count: measured here: cell number, toxicity
# [3] = DUSP6 inhibitors restoring Erk phosphorylation by chemical complementation, primary imaging in DUSP6-transfected HeLa (AID 609); settings: HeLa MKP-3 transfected, phospho-Erk imaging KS statistic, at 10 µM, cells stimulated with TPA for 15 min;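 for inhibition: phospho-Erk level distribution per well compared with pooled transfected vehicle control wells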
# [4] = molecular target: Dual specificity protein phosphatase 6 (Homo sapiens) (UniProt Q16828); experiment: as above; settings: HeLa MKP-3 transfected, phospho-Erk imaging KS statistic; at 10 µM; stronger effect = higher value; cells stimulated with TPA for 15 min
# [5] = molecular target: Voltage-gated potassium channel subunit beta-2 (Rattus norvegicus) (UniProt P62483); experiment: KvBeta enzyme negative modulators, primary screen, biochemical, NADPH fluorescence (AID 622;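 active = fluorescence slope higher than the sample average by over 3 SD, cut at about -0.22 in these data, passing the limit was not always enough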;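 note: slope of raw intensity against log time taken from 70 to 1610 s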); settings: recombinant KvBeta, 4-cyanobenzaldehyde reduction, at 10 µM, stronger effect = higher value
# [6] = molecular target: Voltage-gated potassium channel subunit beta-2 (Rattus norvegicus) (UniProt P62483); experiment: KvBeta positive modulators, primary screen, biochemical, NADPH fluorescence (AID 623;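 active = NADPH fluorescence slope more negative than the mean of all samples by about 3 SD, 99.7% confidence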;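 note: fluorescence intensity change per second fitted from 20 to 320 s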); settings: Recombinant KvBeta, NADPH fluorescence decrease slope, 10 min; at 10 µM; stronger effect = lower value
# [7] = molecular target: Alpha-2C adrenergic receptor (Homo sapiens) (UniProt P18825); experiment: modulators of alpha2C/GIRK thallium flux, primary screen, cell-based, HEK293 alpha2C/GIRK1/2 (AID 624;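 active = fluorescence slope after compound addition differing from the mean of all screened samples at 99.7% confidence, in either direction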;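 note: slope of fluorescence ratio to pre-addition baseline per second over 15 to 24 s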); settings: thallium flux BTC fluorescence, at 10 µM, actives lie on both sides
# [8] = inhibitors of larval lipid processing in zebrafish, primary screen, whole organism, PED6 fluorescence, gall bladder and intestine (AID 686;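 active = a full or partial loss of lipid-probe fluorescence in the fish gall bladder, intestine or both, judged by eye; inactive = no fluorescence loss, or compound toxic to the fish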;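 note: larvae 5 to 7 days old with five fish per well; signal comes from phospholipase A2 cleavage of quenched PED6 carried via bile; overnight exposure to compound and PED6 before scoring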); settings: Zebrafish larvae PED6 lipid processing, fluorescence scoring; screened at 20 µM (by protocol)
# Procedure, shortened: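 Doses: 20 µM single dose. Test system: live zebrafish larvae aged 5-7 days, whole organism. Quantity: five larvae per well. Measured by: By-eye fluorescence microscopy. Reagent: ingested quenched lipid PED6 at 100 nM. Read-out: visual per-well fluorescence inhibition score. Times: overnight exposure of larvae to compound plus PED6.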
# [9] = inhibitors of Chlamydomonas gravitaxis, primary screen, whole organism, Chlamydomonas reinhardtii, WT vs cilia-less mutant, absorbance, 96-well (AID 463189;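 active = inhibition at or above 50% relative to wild type and mutant plate controls; inactive = inhibition below 50%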;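 note: 0% = wild type cc124 cells in DMSO and 100% = ciliumless bld1 mutant cells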); settings: OD600 absorbance, 2 days, at 10 µM, stronger effect = higher value
# [10] = measured here: cell density z-score
# [11] = measured here: nuclear c-Myc green intensity z-score
# [12] = measured here: nuclear pErk red intensity z-score, stronger effect = higher value
# Sequence of Alpha-2C adrenergic receptor (Homo sapiens) (P18825 whole entry, looked up): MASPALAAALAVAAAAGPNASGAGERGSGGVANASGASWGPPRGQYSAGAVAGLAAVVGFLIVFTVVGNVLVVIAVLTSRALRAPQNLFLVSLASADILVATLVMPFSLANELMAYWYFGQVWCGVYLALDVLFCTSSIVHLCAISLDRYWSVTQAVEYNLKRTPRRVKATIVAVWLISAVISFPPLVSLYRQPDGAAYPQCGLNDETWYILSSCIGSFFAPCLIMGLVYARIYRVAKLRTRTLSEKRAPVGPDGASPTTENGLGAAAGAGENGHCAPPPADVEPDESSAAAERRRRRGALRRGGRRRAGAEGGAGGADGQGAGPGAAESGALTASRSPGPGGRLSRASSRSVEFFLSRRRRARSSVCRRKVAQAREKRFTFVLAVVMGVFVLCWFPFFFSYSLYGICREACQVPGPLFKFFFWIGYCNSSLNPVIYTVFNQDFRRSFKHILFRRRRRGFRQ
# Sequence of Dual specificity protein phosphatase 6 (Homo sapiens) (Q16828 whole entry, looked up): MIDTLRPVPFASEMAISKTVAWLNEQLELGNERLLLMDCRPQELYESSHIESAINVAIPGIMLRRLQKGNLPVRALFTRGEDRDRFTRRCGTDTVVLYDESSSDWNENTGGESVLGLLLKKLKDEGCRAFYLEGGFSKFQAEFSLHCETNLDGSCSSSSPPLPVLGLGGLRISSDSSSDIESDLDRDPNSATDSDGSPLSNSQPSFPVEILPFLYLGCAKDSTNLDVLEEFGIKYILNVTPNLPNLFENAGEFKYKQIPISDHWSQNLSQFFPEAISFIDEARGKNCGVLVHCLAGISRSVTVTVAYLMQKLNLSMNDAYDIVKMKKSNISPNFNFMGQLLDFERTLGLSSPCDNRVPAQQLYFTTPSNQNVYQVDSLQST
# Sequence of Voltage-gated potassium channel subunit beta-2 (Rattus norvegicus) (P62483 whole entry, looked up): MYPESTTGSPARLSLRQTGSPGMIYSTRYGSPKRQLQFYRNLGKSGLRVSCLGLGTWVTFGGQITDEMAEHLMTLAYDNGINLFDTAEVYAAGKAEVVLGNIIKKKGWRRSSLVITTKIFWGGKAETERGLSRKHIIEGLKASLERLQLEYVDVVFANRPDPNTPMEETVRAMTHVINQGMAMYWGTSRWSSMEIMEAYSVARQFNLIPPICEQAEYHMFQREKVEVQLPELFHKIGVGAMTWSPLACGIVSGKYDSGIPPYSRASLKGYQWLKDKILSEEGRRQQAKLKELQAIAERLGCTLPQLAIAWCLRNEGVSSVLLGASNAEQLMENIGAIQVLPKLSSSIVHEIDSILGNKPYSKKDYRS
SMILES,cell count [1],inhibition [1],inhibition [2],nuclei count [2] [%],"z-score [3, 10]","z-score [3, 11]","z-score [3, 12]",inhibition [4],fluorescence slope [5],NADPH fluorescence slope [6],slope [7],outcome [8],inhibition [9]
COc1ccc(C2CC(=O)c3sc(N)nc3C2)cc1 (stereo unspecified),424,-15.2% (inactive),-328% (inactive),147,0.261,-0.0796,-0.89,26.6% (inactive),-0.408 (inactive),-1.9e-05 (inactive),0.00734 (inactive),inactive,0.76% (inactive)
CC1(C)Nc2ccc(O)cc2-c2c1ssc2=S,403,-28.2% (inactive),-198% (inactive),193,-0.436,-0.817,-1.32,-0.624% (inactive),-0.316 (inactive),3.7e-06 (inactive),0.00209 (inactive),inactive,-1.08% (inactive)
Cn1nccc1C(=O)Nc1ccccc1C(=O)O,640,-1.2% (inactive),16% (inactive),170,1.93,-0.909,-0.448,11.4% (inactive),-0.449 (inactive),-0.000369 (inactive),0.00518 (inactive),inactive,15.5% (inactive)
COC(=O)c1[nH]c2cc(OC)ccc2c1NC(=O)CCN1CCCC(C)(C)C1,350,-5.3% (inactive),-2.2% (inactive),153,-0.606,-0.827,0.954,7.42% (inactive),-0.44 (inactive),-0.00014 (inactive),0.00716 (inactive),inactive,-7.62% (inactive)
C#CCSC1=C(C#N)C(c2cccs2)C(C(=O)OCC)=C(C)N1 (stereo unspecified),674,-1.7% (inactive),-59.4% (inactive),167,-0.719,0.591,0.242,-7.28% (inactive),-0.417 (inactive),4.3e-06 (inactive),0.00405 (inactive),inactive,-6.51% (inactive)
Cc1nc2c(c(=O)n1CC1CCCO1)c1nc3ccccc3nc1n2Cc1ccc2c(c1)OCO2 (stereo unspecified),281,-7.1% (inactive),-128% (inactive),80.3,2.15,-0.362,-1.56,-0.584% (inactive),-0.42 (inactive),-0.000106 (inactive),0.00645 (inactive),inactive,9.64% (inactive)
CN(C)S(=O)(=O)Nc1ccc(NS(=O)(=O)N(C)C)c(S(=O)(=O)c2ccccc2)c1,341,-11.9% (inactive),-131% (inactive),99.4,-0.765,0.48,-2.08,7.73% (inactive),-0.495 (inactive),-0.000114 (inactive),0.00381 (inactive),inactive,-7.02% (inactive)
c1cncc(Oc2cccc(Oc3cccnc3)c2)c1,388,-2.6% (inactive),-116% (inactive),133,-0.336,0.96,-0.973,-2.07% (inactive),-0.426 (inactive),-1.4e-05 (inactive),0.00527 (inactive),inactive,-16% (inactive)
O=C1OC(Nc2ccc(Br)cc2F)c2ccccc21 (stereo unspecified),426,-1.6% (inactive),-16.9% (inactive),149,0.057,-0.568,0.211,-2.91% (inactive),-0.383 (inactive),-4.6e-05 (inactive),0.00575 (inactive),inactive,-4.19% (inactive)
Cc1nnc2n(-c3ccccc3)c(=O)c3c4c(sc3n12)COC(C(C)C)C4 (stereo unspecified),542,-6.5% (inactive),-106% (inactive),177,-0.97,1.36,-0.55,-0.608% (inactive),-0.357 (inactive),-2.6e-05 (inactive),0.00506 (inactive),inactive,-3.02% (inactive)
CC(=O)Nc1cc2c(cc1Br)OCCO2,524,-18.7% (inactive),-80.8% (inactive),169,-0.0183,1.62,-0.826,16.1% (inactive),-0.519 (inactive),-3.4e-05 (inactive),0.00516 (inactive),inactive,33.1% (inactive)
CCCc1cc(-c2nc(N)ncc2-c2ccc3c(c2)OCCCO3)c(O)cc1OC,570,-16.3% (inactive),-136% (inactive),122,0.844,-1.91,-0.934,11.9% (inactive),-0.519 (inactive),-5.4e-05 (inactive),0.00422 (inactive),inactive,91.5% (active)
CC(C)NC(=O)N1CCOCCOCCN(C(=O)NC(C)C)CCOCCOCC1,513,-16.8% (inactive),-142% (inactive),144,2.53,-2.34,-0.54,13.9% (inactive),-0.538 (inactive),-6.1e-05 (inactive),0.00725 (inactive),inactive,11.9% (inactive)
CN(C)CC(O)COc1cccc(OCC(O)CN(C)C)c1 (stereo unspecified),433,-6.5% (inactive),-137% (inactive),155,-1.38,-0.215,0.992,-7.28% (inactive),-0.4 (inactive),-4.2e-05 (inactive),0.00531 (inactive),inactive,-5.71% (inactive)
COc1ccccc1OCC(=O)Nc1ccc(S(=O)(=O)Nc2cc(C)nc(C)n2)cc1,571,-6.6% (inactive),3% (inactive),159,0.333,1.18,-0.662,4.25% (inactive),-0.303 (inactive),1.9e-05 (inactive),0.0043 (inactive),inactive,-4.91% (inactive)
CN1CCN(CCCCC(=O)c2ccccc2)CC1,600,-9.1% (inactive),14.9% (inactive),183,0.5,-1.07,-0.798,-6.06% (inactive),-0.397 (inactive),1.3e-06 (inactive),0.00562 (inactive),inactive,68.4% (active)
O=S(=O)(c1ccccc1)N1CCC(N2CCN(c3ccccc3)CC2)CC1,454,-26.3% (inactive),-98.2% (inactive),140,-1.37,-0.201,-1.07,-3.95% (inactive),-0.326 (inactive),1.7e-05 (inactive),0.006 (inactive),inactive,1.95% (inactive)
CCCOc1ccc(C2NC(=O)NC2=O)cc1 (stereo unspecified),614,-8% (inactive),-260% (inactive),113,-0.563,1.62,0.505,-0.159% (inactive),-0.511 (inactive),-7.1e-05 (inactive),0.00583 (inactive),inactive,-17% (inactive)
CCOc1nnnc2c1sc1nc(N3CCOCC3)c3c(c12)CC(C)(C)OC3,579,-3.2% (inactive),-78.7% (inactive),116,-0.458,-0.399,-0.83,-6.86% (inactive),-0.35 (inactive),1.4e-05 (inactive),0.00623 (inactive),inactive,-7.31% (inactive)
CN(C)C/C(Cl)=C(\Cl)c1ccccc1,584,-0.1% (inactive),-20.3% (inactive),159,-1.42,-0.391,0.439,4.25% (inactive),-0.53 (inactive),-6.5e-05 (inactive),0.00503 (inactive),inactive,10.7% (inactive)
Oc1c(C=NCc2ccncc2)sc2ccccc12,666,-11.1% (inactive),-63.6% (inactive),177,-0.185,0.688,2.15,-4.27% (inactive),-0.425 (inactive),-6.8e-05 (inactive),0.00509 (inactive),inactive,-6.05% (inactive)
CCOc1cccc(-c2nnc3sc(-c4cc(OC)c(OC)c(OC)c4)nn23)c1,647,-9.1% (inactive),-15.9% (inactive),171,1.15,0.91,-0.181,-15% (inactive),-0.39 (inactive),-0.000117 (inactive),0.00923 (inactive),inactive,6.41% (inactive)
O=C(O)C(Cc1c[nH]c2ccccc12)NS(=O)(=O)c1cccc2nsnc12 (stereo unspecified),564,-1.2% (inactive),-96.3% (inactive),160,-0.832,-0.134,0.46,19.1% (inactive),-0.487 (inactive),-5.5e-05 (inactive),0.00789 (inactive),inactive,-3.63% (inactive)
CCCCOC(=O)C(C)c1c(C)[nH]c(=S)[nH]c1=O (stereo unspecified),479,-1.2% (inactive),-142% (inactive),138,0.126,0.523,-0.0829,-3.5% (inactive),-0.505 (inactive),-3.9e-05 (inactive),0.00553 (inactive),inactive,11.1% (inactive)
CCc1c(C(=O)O)[nH]c2ccc(Br)cc12,581,-1.8% (inactive),-21.7% (inactive),171,-0.258,-0.825,2.03,-7.01% (inactive),-0.367 (inactive),-5.4e-05 (inactive),0.00495 (inactive),inactive,-2.83% (inactive)
OCCN(CCO)c1ncnc2c1sc1nc(N3CCOCC3)c3c(c12)CCCC3,597,-26.4% (inactive),-62.2% (inactive),167,0.421,-0.458,-0.129,7.73% (inactive),-0.275 (inactive),1.3e-05 (inactive),0.00534 (inactive),inactive,-3.05% (inactive)
COC(=O)CC1=NC(=O)CS1,690,-4.3% (inactive),-84.4% (inactive),164,-1.27,0.428,1.11,-7.28% (inactive),-0.41 (inactive),-8.9e-06 (inactive),0.00544 (inactive),inactive,-1.11% (inactive)
